Laboratory results from ChEMBL document CHEMBL1121973, “Synthesis and comparison of some cardiovascular properties of the stereoisomers of labetalol” (1982).
Active and inactive are the calls of the source. The calls are words filed in the database; no cut-off is given here.

What was measured:
[1] = biological target: Beta-1 adrenergic receptor (Rattus norvegicus) (UniProt P18090); assay: Potency to block Beta-1 adrenergic receptor relative to labetolol
Outline: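 Rats, iv dosing as HCl salts in three cumulative doses. Antagonism of the tachycardic response to (±)-isoproterenol (0.1 mg/kg iv) was measured. ID50 is the dose giving 50% inhibition of that response (mean ± SEM), with 3-8 animals per compound. Statistics used analysis of variance with Duncan's multiple range test.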

[2] = biological target: T1, Adrenergic receptor alpha (Rattus norvegicus) (UniProt P15823+P23944+P43140+P22086+P19328+P22909)
[3] = test system: Rattus norvegicus; assay: Change in Heart rate(beats/min) was determined after 4 hr of (10 mg/kg p.o.) administration in conscious, spontaneously hypertensive rats; format: functional
Outline: (§1)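 Conscious spontaneously hypertensive rats (n = 4 per group) were dosed orally at 10 mg/kg as HCl salts, with placebo as a control group. Blood pressure was measured directly, and heart rate was also recorded. Changes from pre-dose values were read at 1, 2, 3 and 4 h and reported as means ± SEM. Analysis used ANOVA with Duncan's multiple range statistic.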

[4] = test system: Rattus norvegicus; assay: Change in blood-pressure was determined after 4 hr administration of (10 mg/kg/po) in conscious, spontaneously hypertensive rats(SHR); format: functional; outline: as §1
[5] = biological target: Beta-1 adrenergic receptor (Rattus norvegicus) (UniProt P18090); assay: Antagonistic activity was determined for 50% inhibition of tachycardia response in anesthetized, normotensive rat at a dose range of 0.3-3 mg/kg(iv); Inactive; format: functional, organism-based
Outline: (§2)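 Anesthetized normotensive rats received the test agent iv as HCl salts in three cumulative doses. The tachycardic response to (±)-isoproterenol (0.1 mg/kg iv) was measured. ID50 is the iv dose giving 50% inhibition of that response, reported as mean ± SEM. Analysis used analysis of variance with Duncan's multiple range statistic.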

[6] = test system: Rattus norvegicus; assay: Change in Heart rate(beats/min) was determined after 3h of (10 mg/kg p.o.) administration in conscious, spontaneously hypertensive rats; format: functional; outline: as §1
[7] = test system: Rattus norvegicus; assay: Decrease in blood pressure(mm/Hg) was determined after administration of (10 mg/kg/po); format: functional
Outline: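 Conscious spontaneously hypertensive rats, n = 4 per group, placebo control. Single oral dose of 10 mg/kg as HCl salt. Blood pressure and heart rate were measured directly before dosing and at 1, 2, 3 and 4 h after. Change from predose is given as mean ± SEM. Statistics used analysis of variance with Duncan's multiple range test.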

[8] = test system: Rattus norvegicus; assay: Change in blood-pressure was determined after 2 hr administration of (10 mg/kg/po) in conscious, spontaneously hypertensive rats(SHR); format: functional; outline: as §1
[9] = test system: Rattus norvegicus; assay: Change in blood-pressure was determined after 3h administration of (10 mg/kg/po) in conscious, spontaneously hypertensive rats(SHR); format: functional; outline: as §1
[10] = test system: Rattus norvegicus; assay: Antihypertensive activity was determined by Heart rate(beats/min) measurement before dosing in conscious, spontaneously hypertensive rats; format: functional
Outline: (§3)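 Blood pressure (mmHg) and heart rate (beats/min) were measured directly in conscious spontaneously hypertensive rats before oral dosing. Groups had n = 4, and values are means ± SEM.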

[11] = test system: Rattus norvegicus; assay: Change in Heart rate(beats/min) was determined after 1 hr of (10 mg/kg p.o.) administration in conscious, spontaneously hypertensive rats; format: functional; outline: as §1
[12] = test system: Rattus norvegicus; assay: Change in blood-pressure was determined after 1 hr administration of (10 mg/kg/po) in conscious, spontaneously hypertensive rats(SHR); format: functional; outline: as §1
[13] = test system: Rattus norvegicus; assay: Antihypertensive activity was determined before dosing in conscious, spontaneously hypertensive rats(SHR); format: functional; outline: as §3
[14] = test system: Rattus norvegicus; assay: Change in Heart rate(beats/min) was determined after 2 hr of (10 mg/kg p.o.) administration in conscious, spontaneously hypertensive rats; format: functional; outline: as §1
[15] = Ratio of Relative potency of beta1/alpha bock values; 26-39
[16] = species on record: Rattus norvegicus; assay: Potency (vasodilation) relative to labetolol; format: functional
[17] = test system: Rattus norvegicus; assay: Decrease in blood pressure(mm/Hg) was determined after administration of (10 mg/kg/po); 30-32/>4; format: functional
[18] = biological target: Beta-1 adrenergic receptor (Rattus norvegicus) (UniProt P18090); assay: Antagonistic activity was determined for 50% inhibition of tachycardia response in anesthetized, normotensive rat at a dose range of 0.1-1(iv); format: functional, organism-based; outline: as §2
[19] = test system: Adrenergic receptor alpha (Rattus norvegicus); assay: Relative alpha-adrenergic blocking potency was determined after administration of intravenously
[20] = test system: Rattus norvegicus; assay: Antihypertensive activity was determined before dosing in conscious, spontaneously hypertensive rats(SHR); 12/~1; format: functional
[21] = biological target: Beta-1 adrenergic receptor (Rattus norvegicus) (UniProt P18090); assay: Antagonistic activity was determined for 50% inhibition of tachycardia response in anesthetized, normotensive rat at a dose range of 0.3-3 mg/kg(iv); format: functional, organism-based; outline: as §2
[22] = test system: Rattus norvegicus; assay: Change in blood-pressure was determined after 2 hr administration of(10 mg/kg/po) in conscious, spontaneously hypertensive rats(SHR); format: functional; outline: as §1
[23] = biological target: Beta-1 adrenergic receptor (Rattus norvegicus) (UniProt P18090); assay: Antagonistic activity was determined for 50% inhibition of tachycardia response in anesthetized, normotensive rat at a dose range of 0.03-0.3 mg/kg(iv); format: functional, organism-based; outline: as §2
[24] = biological target: T1, Adrenergic receptor alpha (Rattus norvegicus); remark: listed apart in the source
[25] = test system: Rattus norvegicus; assay: Change in blood-pressure was determined after 3h administration of(10 mg/kg/po) in conscious, spontaneously hypertensive rats(SHR); format: functional; outline: as §1
[26] = test system: Rattus norvegicus; assay: Change in blood-pressure was determined after 1 hr administration of(10 mg/kg/po) in conscious, spontaneously hypertensive rats(SHR); format: functional; outline: as §1
[27] = test system: Rattus norvegicus; assay: Change in blood-pressure was determined after 4 hr administration of(10 mg/kg/po) in conscious, spontaneously hypertensive rats(SHR); format: functional; outline: as §1
[28] = Ratio of Relative potency of beta1/alpha bock values; format: functional
[29] = biological target: T1, Adrenergic receptor alpha (Rattus norvegicus); remark: listed apart in the source

Beta-1 adrenergic receptor (Rattus norvegicus), sequence (P18090 whole entry, looked up): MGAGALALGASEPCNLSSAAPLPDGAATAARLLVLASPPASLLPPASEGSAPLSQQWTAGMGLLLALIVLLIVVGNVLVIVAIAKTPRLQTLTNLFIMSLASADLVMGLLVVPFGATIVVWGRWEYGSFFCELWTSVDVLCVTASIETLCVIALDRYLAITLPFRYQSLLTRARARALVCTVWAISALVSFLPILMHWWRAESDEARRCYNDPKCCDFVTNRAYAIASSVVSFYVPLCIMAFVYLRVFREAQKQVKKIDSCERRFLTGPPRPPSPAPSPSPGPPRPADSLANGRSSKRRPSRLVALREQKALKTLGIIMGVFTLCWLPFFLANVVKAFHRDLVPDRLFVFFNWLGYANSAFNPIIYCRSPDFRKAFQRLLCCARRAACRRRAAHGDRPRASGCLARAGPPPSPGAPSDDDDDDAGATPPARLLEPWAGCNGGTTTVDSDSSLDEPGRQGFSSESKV

Row | Relative potency [1] | ID50 [2] [mg/kg] | ID50 [21] [mg/kg] | Structure (SMILES) | Heart rate [3] [beats min-1] | Change in BP [4] [mmHg] | Heart rate [6] [beats min-1] | Decrease in blood pressure [7] | Change in BP [8] [mmHg] | Change in BP [9] [mmHg] | Heart rate [10] [beats min-1] | Heart rate [11] [beats min-1] | Change in BP [12] [mmHg] | BP [13] [mmHg] | Heart rate [14] [beats min-1] | Relative potency [16] | Decrease in blood pressure [17] | also measured
1 | 0 | 4.8 |  | C[C@@H](CCc1ccccc1)NC[C@@H](O)c1ccc(O)c(C(N)=O)c1.Cl | -7 | 8 | -4 | 0 | 10 | 11 | 356 | 8 | 4 | 159 | 1 |  |  | ID50 [5]: inactive
2 | 1 | 7.1 |  | CC(CCc1ccccc1)NCC(O)c1ccc(O)c(C(N)=O)c1 (centres undefined) [LABETALOL] | -23 | -20 | -27 |  | -22 | -20 | 362 | -13 | -29 | 160 | -18 | 1 | >30 | Ratio [15]: 26; ID50 [18]: 0.25 mg/kg
3 |  | 1.3 | 5 | C[C@H](CCc1ccccc1)NC[C@@H](O)c1ccc(O)c(C(N)=O)c1.Cl | -39 | -3 | -34 |  | -5 | -4 | 359 | -9 | -12 | 158 | -16 |  |  | Relative potency [19]: 5.1; Decreace in BP [20]: 12 mmHg
4 | 3.5 |  |  | C[C@H](CCc1ccccc1)NC[C@H](O)c1ccc(O)c(C(N)=O)c1.Cl [DILEVALOL HYDROCHLORIDE] | -45 |  | -55 |  |  |  | 378 | -47 |  | 160 | -41 | 7 | >30 | Change in BP [22]: -26 mmHg; ID50 [23]: 0.07 mg/kg; ID50 [24]: 35 mg/kg; Change in BP [25]: -29 mmHg; Change in BP [26]: -26 mmHg; Change in BP [27]: -27 mmHg; Ratio [28]: > 500
5 | < 0.06 |  | 4.1 | C[C@@H](CCc1ccccc1)NC[C@H](O)c1ccc(O)c(C(N)=O)c1.Cl | 6 | 8 | -8 | 0 | -2 | 6 | 362 | 7 | -5 | 164 | 5 |  |  | ID50 [29]: inactive
